We go through eleven compounds from ChEMBL document CHEMBL1154198, “Chemical genetics of Plasmodium falciparum” (Nature, 2010).

The test system of data set [1] is Plasmodium falciparum. The data set is described as follows: ST_JUDE: Cytotoxicity against Plasmodium falciparum V1/S. In kind it is functional, organism-based.
In data set [2] the test system is Plasmodium falciparum. The data set is described as follows: ST_JUDE: Cytotoxicity against Plasmodium falciparum Dd2. Format: functional, organism-based.
Data set [3] has as its system Plasmodium falciparum. Kind of data set: ST_JUDE: Cytotoxicity against Plasmodium falciparum 3D7. Format: functional, organism-based. The gist of the method: (§1)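 Asexual P. falciparum grown in human erythrocytes, exposed to compounds for 72 h, and growth read as the DNA quantity in treated versus control cultures. Dose-response run at 12 concentrations from 10 μM to 5 nM.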

A short description of data set [4]: ST_JUDE: Cytotoxicity using luciferase to measure ATP as an indicator of the viability of human epithelial hepatocellular carcinoma cells (HepG2). In kind it is toxicity, cell-based.
Data set [5] has as its system Plasmodium falciparum. The data set is described as follows: ST_JUDE: Cytotoxicity against Plasmodium falciparum SB-A6. Format: functional, organism-based.
Data set [6] is described as follows: ST_JUDE: Cytotoxicity using luciferase to measure ATP as an indicator of the viability of human epithelial embryonic kidney cells (HEK293). Format: toxicity, cell-based.
Data set [7] can be described thus: ST_JUDE: Cytotoxicity using luciferase to measure ATP as an indicator of the viability of human Burkitt''s lymphoma lymphoblast cells (Raji). Format: toxicity, cell-based.
Data set [8] concerns Plasmodium falciparum. The data set is described as follows: ST_JUDE: Cytotoxicity against Plasmodium falciparum K1. In kind it is functional, organism-based. Summed up:
as §1

For the next data set, the system named is Toxoplasma gondii. The data set is described as follows: ST_JUDE: Growth inhibition of to Toxoplasma gondii, in human U-2OS cells, as measured by luciferase. Format: functional, organism-based. The conditions noted are these: RH, U2OS. The gist of the method:
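T. gondii parasites engineered to express luciferase; drug sensitivity read by luminescence.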

The nature of data set [9]: ST_JUDE: Cytotoxicity using luciferase to measure ATP as an indicator of the viability of human foreskin fibroblast cells (BJ). Format: toxicity, cell-based.
For data set [10], the system named is Plasmodium falciparum. Kind of data set: ST_JUDE: Cytotoxicity against Plasmodium falciparum D10 transfected with yeast DHOD. Format: functional, organism-based.
The next data set concerns Trypanosoma brucei. Kind of data set: ST_JUDE: Cytotoxicity using luciferase to measure ATP as an indicator of the viability of Trypanosoma brucei. Format: functional, organism-based.
The test system of data set [11] is Plasmodium falciparum. Kind of data set: ST_JUDE: Plasmodium falciparum 3D7 EC50 (uM) as measured by SYBR green dye. In kind it is functional, organism-based.
Data set [12] deals with Plasmodium falciparum. The data set is described as follows: ST_JUDE: Plasmodium falciparum K1 EC50 (uM) as measured by SYBR green dye. Format: functional, organism-based.
Data set [13] deals with Plasmodium falciparum. Kind of data set: ST_JUDE: Cytotoxicity against Plasmodium falciparum W2. In kind it is functional, organism-based.
The next data set deals with Leishmania major. The data set is described as follows: ST_JUDE: Cytotoxicity using Alamar Blue to measure viability of Leishmania major. Format: functional, organism-based. Summed up: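 L. major promastigotes; drug susceptibility read with Alamar Blue.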

In the case of `Cc1cc(C)nc(/N=C(\N)Nc2ccccc2O)n1`, the EC50 in the data set on Plasmodium falciparum [1] was 978 nM; with Plasmodium falciparum [2] it was 908 nM; in the data set with Plasmodium falciparum [3], 1430 nM; in [4], > 34200 nM; with Plasmodium falciparum [5], 2180 nM; in data set [6] it was > 34200 nM. Also, the EC50 in data set [7] is > 34200 nM; with Plasmodium falciparum [8], 560 nM; in the data set with Toxoplasma gondii, > 18700 nM; in [9] it was > 34200 nM; with Plasmodium falciparum [10], 2880 nM; in the data set with Trypanosoma brucei, > 32800 nM. Moreover, the EC50 is 594 nM in the data set with Plasmodium falciparum [11], 497 nM in the data set with Plasmodium falciparum [12], 5710 nM in the data set with Plasmodium falciparum [13] and > 14600 nM in the data set with Leishmania major.
Consider `CCOc1ccc2nc3cc(N)ccc3c(N)c2c1`, for which the EC50 with Plasmodium falciparum [1] is 2000 nM; with Plasmodium falciparum [2], 294 nM; in the data set on Plasmodium falciparum [3], 1940 nM; in [4], > 32600 nM; in the data set with Plasmodium falciparum [5] it was 2380 nM; in data set [6], > 32600 nM. The EC50 in [7] is > 32600 nM; with Plasmodium falciparum [8], 1730 nM; in the data set on Toxoplasma gondii, > 17900 nM; in data set [9], 17900 nM; in the data set with Plasmodium falciparum [10] it was 2390 nM; in the data set on Trypanosoma brucei, 7470 nM. Also, the EC50 was 1120 nM in the data set on Plasmodium falciparum [11], 582 nM in the data set on Plasmodium falciparum [12], 758 nM in the data set on Plasmodium falciparum [13] and > 14000 nM in the data set on Leishmania major.
Turning to `COc1ccc2c(c1)N(C)/C(=C/c1cccc[n+]1C)S2`, the EC50 is 1500 nM with Plasmodium falciparum [1]; 472 nM in the data set on Plasmodium falciparum [2]; 440 nM with Plasmodium falciparum [3]; > 15700 nM in data set [4]; 1260 nM in the data set with Plasmodium falciparum [5]; > 15700 nM in [6]. For the same compound, the EC50 in data set [7] was 6520 nM; with Plasmodium falciparum [8], 386 nM; in the data set with Toxoplasma gondii, > 8630 nM; in data set [9] it was > 15700 nM; with Plasmodium falciparum [10] it was 2460 nM; with Trypanosoma brucei, 643 nM. Besides, the EC50 is 186 nM in the data set with Plasmodium falciparum [11], 152 nM with Plasmodium falciparum [12], > 4040 nM in the data set on Plasmodium falciparum [13] and 8.8 nM in the data set on Leishmania major.
For the compound `CCOc1ccccc1N1CCN(Cc2cc(Br)cc(OC)c2O)CC1`, the EC50 was 643 nM in the data set on Plasmodium falciparum [1]; 1170 nM with Plasmodium falciparum [2]; 1510 nM in the data set with Plasmodium falciparum [3]; > 36800 nM in data set [4]; 1140 nM with Plasmodium falciparum [5]; > 36800 nM in [6]. Also, the EC50 in data set [7] was > 36800 nM; in the data set on Plasmodium falciparum [8] it was 478 nM; with Toxoplasma gondii, > 20100 nM; in data set [9], > 36800 nM; with Plasmodium falciparum [10], 2420 nM; with Trypanosoma brucei it was > 35300 nM. Besides, the concentration for a half-maximal effect (EC50) was 1210 nM in the data set with Plasmodium falciparum [11], 1110 nM in the data set with Plasmodium falciparum [12], 2930 nM with Plasmodium falciparum [13] and > 15700 nM with Leishmania major.
With `CCc1ccc(Nc2cc(C)c3ccc(O)cc3n2)cc1`, the EC50 in the data set on Plasmodium falciparum [1] was 182 nM; in the data set with Plasmodium falciparum [2], 784 nM; with Plasmodium falciparum [3], 636 nM; in data set [4] it was 23500 nM; with Plasmodium falciparum [5], 831 nM; in data set [6], > 43600 nM. Also, the EC50 in data set [7] was 30800 nM; with Plasmodium falciparum [8], 188 nM; in the data set with Toxoplasma gondii, > 23900 nM; in data set [9] it was > 43600 nM; in the data set with Plasmodium falciparum [10], 594 nM; in the data set with Trypanosoma brucei, > 41800 nM. Also, the EC50 in the data set with Plasmodium falciparum [11] was 732 nM; with Plasmodium falciparum [12], 127 nM; with Plasmodium falciparum [13], 714 nM; in the data set on Leishmania major, > 18700 nM.
On to `Oc1ccc(Br)cc1CN1CCN(C2CC3CCC2C3)CC1` (stereo unspecified), for which the EC50 was 290 nM in the data set with Plasmodium falciparum [1]; 285 nM with Plasmodium falciparum [2]; 501 nM with Plasmodium falciparum [3]; > 38200 nM in data set [4]; 953 nM in the data set on Plasmodium falciparum [5]; > 38200 nM in data set [6]. In addition, the EC50 is > 38200 nM in [7]; 131 nM in the data set on Plasmodium falciparum [8]; > 20900 nM in the data set on Toxoplasma gondii; > 38200 nM in data set [9]; 864 nM in the data set with Plasmodium falciparum [10]; > 36600 nM in the data set with Trypanosoma brucei. The EC50 in the data set with Plasmodium falciparum [11] is 289 nM; in the data set with Plasmodium falciparum [12], 181 nM; in the data set with Plasmodium falciparum [13], 519 nM; in the data set on Leishmania major, > 16400 nM.
Take `CC(C)NCC(O)Cn1c2ccc(Cl)cc2c2cc(Cl)ccc21` (stereo unspecified): the EC50 is 4840 nM with Plasmodium falciparum [1]; 238 nM with Plasmodium falciparum [2]; 1800 nM in the data set with Plasmodium falciparum [3]; 7620 nM in data set [4]; 656 nM in the data set with Plasmodium falciparum [5]; 17700 nM in data set [6]. The EC50 is 20900 nM in [7]; 477 nM with Plasmodium falciparum [8]; > 22800 nM with Toxoplasma gondii; > 41600 nM in [9]; 626 nM in the data set with Plasmodium falciparum [10]; 861 nM with Trypanosoma brucei. The EC50 was 270 nM in the data set on Plasmodium falciparum [11], 140 nM in the data set with Plasmodium falciparum [12], 122 nM in the data set with Plasmodium falciparum [13] and > 17800 nM in the data set on Leishmania major.
`CC(C)(C)c1cc(C2C(C#N)=C(N)OC3=C2C(=O)CCC3)cc(C(C)(C)C)c1O` (stereo unspecified): the EC50 with Plasmodium falciparum [1] is 1520 nM; in the data set on Plasmodium falciparum [2], 2530 nM; in the data set with Plasmodium falciparum [3], 1850 nM; in data set [4], 3030 nM; in the data set with Plasmodium falciparum [5] it was 2530 nM; in data set [6] it was > 36200 nM. For the same compound, the EC50 in data set [7] is 3040 nM; with Plasmodium falciparum [8] it was 1860 nM; in the data set on Toxoplasma gondii, 1340 nM; in data set [9], > 36200 nM; in the data set on Plasmodium falciparum [10] it was 2390 nM; in the data set with Trypanosoma brucei, 5460 nM. In addition, the half-maximal effective concentration (EC50) was 1350 nM with Plasmodium falciparum [11], 427 nM in the data set on Plasmodium falciparum [12], 3440 nM in the data set on Plasmodium falciparum [13] and > 15500 nM in the data set on Leishmania major.
Regarding `CCCO/C(O)=C1\C(C)=NC2=C(C(=O)CC(c3ccc(OC)c(OC)c3)C2)C1c1ccccc1C` (stereo unspecified), the EC50 in the data set with Plasmodium falciparum [1] was 98.2 nM; in the data set with Plasmodium falciparum [2] it was 89.8 nM; with Plasmodium falciparum [3], 134 nM; in data set [4] it was > 41300 nM; with Plasmodium falciparum [5], 56.5 nM; in data set [6] it was > 41300 nM. Further, the EC50 is > 41300 nM in data set [7]; 110 nM with Plasmodium falciparum [8]; > 22600 nM with Toxoplasma gondii; > 41300 nM in [9]; 68.5 nM in the data set with Plasmodium falciparum [10]; 6570 nM in the data set on Trypanosoma brucei. Besides, the EC50 in the data set on Plasmodium falciparum [11] is 308 nM; in the data set on Plasmodium falciparum [12] it was 292 nM; in the data set with Plasmodium falciparum [13], 21.3 nM; with Leishmania major, > 17700 nM.
On to `CCN1/C(=C/c2cccc[n+]2C)Sc2ccc(OC)cc21`, for which the EC50 in the data set with Plasmodium falciparum [1] is 1080 nM; with Plasmodium falciparum [2], 748 nM; in the data set on Plasmodium falciparum [3] it was 603 nM; in data set [4], > 26200 nM; with Plasmodium falciparum [5], 1550 nM; in [6] it was > 26200 nM. Besides, the EC50 is 3160 nM in [7]; 784 nM in the data set with Plasmodium falciparum [8]; > 14300 nM in the data set with Toxoplasma gondii; > 26200 nM in [9]; 1270 nM in the data set with Plasmodium falciparum [10]; 3730 nM in the data set with Trypanosoma brucei. For the same compound, the EC50 in the data set on Plasmodium falciparum [11] was 480 nM; in the data set with Plasmodium falciparum [12], 329 nM; in the data set with Plasmodium falciparum [13], > 6720 nM; in the data set with Leishmania major, 18.9 nM.
Turning to `O=[N+]([O-])c1ccc(S(=O)(=O)N2CCN(C(=S)NCc3ccco3)CC2)cc1`, the EC50 was 269 nM in the data set with Plasmodium falciparum [1]; 123 nM with Plasmodium falciparum [2]; 261 nM in the data set on Plasmodium falciparum [3]; > 31700 nM in [4]; 289 nM in the data set with Plasmodium falciparum [5]; > 31700 nM in [6]. Besides, the 50% effective concentration (EC50) was > 31700 nM in data set [7]; 252 nM in the data set with Plasmodium falciparum [8]; > 17400 nM with Toxoplasma gondii; > 31700 nM in data set [9]; 316 nM with Plasmodium falciparum [10]; > 30400 nM in the data set with Trypanosoma brucei. In addition, the EC50 is 185 nM with Plasmodium falciparum [11], 132 nM in the data set on Plasmodium falciparum [12], 300 nM with Plasmodium falciparum [13] and > 13600 nM with Leishmania major.

As usually defined, the EC50 is the concentration needed to bring the measured effect to its halfway point. High values mean lower potency in that assay, low ones higher potency in that assay.
